Experimental data reported in ChEMBL document CHEMBL1147088, “Small molecule obatoclax (GX15-070) antagonizes MCL-1 and overcomes MCL-1-mediated resistance to apoptosis” (Proc Natl Acad Sci U S A, 2007).
Calls of active or inactive are those of the source. No cut-off for these calls is given here.

What was measured:
Epithelial cell = assay: […] in Bax and Bak double knock out E1A/p53DN-transformed mouse kidney epithelial cells assessed as caspase-3 activation at 2.0 uM; type: functional, cell-based
Eu-Myc [1] = assay: Induction of apoptosis in mouse Eu-Myc cells overexpressing MCL1 assessed as inhibition of colony formation at 1 uM; type: functional, cell-based
Eu-Myc [2] = assay: Induction of apoptosis in mouse Eu-Myc cells overexpressing BCL2 assessed as inhibition of colony formation at 1 uM; type: functional, cell-based
Eu-Myc [3] = assay: Induction of apoptosis in mouse Eu-Myc cells overexpressing A1 assessed as inhibition of colony formation at 1 uM; type: functional, cell-based
Eu-Myc [4] = assay: Induction of apoptosis in mouse Eu-Myc cells overexpressing MCL1 assessed as inhibition of cell survivability at 1 uM; type: functional, cell-based
Eu-Myc [5] = assay: Induction of apoptosis in mouse Eu-Myc cells overexpressing BCL2 assessed as inhibition of cell survivability at 1 uM; type: functional, cell-based
Eu-Myc [6] = assay: Induction of apoptosis in mouse Eu-Myc cells overexpressing A1 assessed as inhibition of cell survivability at 1 uM; type: functional, cell-based
Mus musculus [7] = assay: Toxicity in CB17 SCID mouse bearing human C33A cells xenografts assessed as survivability at 2 mg/kg, ip administered once in 3 days for 5 times after 14 days; type: organism-based, C-33-A; parameters: dose 2 mg/kg, route intraperitoneal; details: in vivo, 336 h
How it was run: (§1)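 Tumor-bearing mice as in the xenograft study (BALB/c with 4T1; CB17 SCID with C33A, PC3, SW480), 8 per cohort, dosed i.p. once every 3 days ×5. Body weight measured three times weekly; animal deaths and weight change recorded 14 days after first injection.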

Mus musculus [8] = assay: Toxicity in CB17 SCID mouse bearing human PC3 cells xenografts assessed as survivability at 2 mg/kg, ip administered once in 3 days for 5 times after 14 days; type: organism-based, PC-3; parameters: dose 2 mg/kg, route intraperitoneal; details: in vivo, 336 h; how it was run: as §1
Mus musculus [9] = assay: Toxicity in CB17 SCID mouse bearing human SW480 cells xenografts assessed as survivability at 2 mg/kg, ip administered once in 3 days for 5 times after 14 days; type: organism-based; parameters: dose 2 mg/kg, route intraperitoneal; details: in vivo, 336 h; how it was run: as §1
Mus musculus [10] = assay: Toxicity in BALB/c mouse bearing mouse 4T1 cells xenografts assessed as survivability at 2 mg/kg, ip administered once in 3 days for 5 times after 14 days; type: organism-based; parameters: dose 2 mg/kg, route intraperitoneal; details: in vivo, 336 h; how it was run: as §1
Mus musculus [11] = assay: Toxicity in CB17 SCID mouse bearing human C33A cells xenografts assessed as weight change at 2 mg/kg, ip administered once in 3 days for 5 times after 14 days; type: organism-based, C-33-A; parameters: dose 2 mg/kg, route intraperitoneal; details: in vivo, 336 h; how it was run: as §1
Mus musculus [12] = assay: Toxicity in CB17 SCID mouse bearing human PC3 cells xenografts assessed as weight change at 2 mg/kg, ip administered once in 3 days for 5 times after 14 days; type: organism-based, PC-3; parameters: dose 2 mg/kg, route intraperitoneal; details: in vivo, 336 h; how it was run: as §1
Mus musculus [13] = assay: Toxicity in CB17 SCID mouse bearing human SW480 cells xenografts assessed as weight change at 2 mg/kg, ip administered once in 3 days for 5 times after 14 days; type: organism-based; parameters: dose 2 mg/kg, route intraperitoneal; details: in vivo, 336 h; how it was run: as §1
E1A/p53DN [14] = assay: Increase in inhibition of MCL1 +/+ in mouse Bim transformed E1A/p53DN cells; type: functional, cell-based
[15] = target: Induced myeloid leukemia cell differentiation protein Mcl-1 (Homo sapiens, UniProt Q07820); assay: Inhibition of BH3 peptide binding to human recombinant MCL1 by fluorescence polarization assay
Bcl-2-like protein 2 = target: T1, Bcl-2-like protein 2 (Homo sapiens, UniProt Q92843); assay: Inhibition of BH3 peptide binding to human recombinant BCL-w by fluorescence polarization assay
T1 sequence (Q92843 whole entry): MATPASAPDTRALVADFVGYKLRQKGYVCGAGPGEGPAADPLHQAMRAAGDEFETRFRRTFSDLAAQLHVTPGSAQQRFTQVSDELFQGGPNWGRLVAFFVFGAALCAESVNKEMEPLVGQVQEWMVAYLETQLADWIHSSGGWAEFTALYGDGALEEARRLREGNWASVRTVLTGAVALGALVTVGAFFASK

Bcl-2-related protein A1 = target: T2, Bcl-2-related protein A1 (Homo sapiens, UniProt Q16548); assay: Inhibition of BH3 peptide binding to human recombinant A1 by fluorescence polarization assay
T2 sequence (Q16548 whole entry): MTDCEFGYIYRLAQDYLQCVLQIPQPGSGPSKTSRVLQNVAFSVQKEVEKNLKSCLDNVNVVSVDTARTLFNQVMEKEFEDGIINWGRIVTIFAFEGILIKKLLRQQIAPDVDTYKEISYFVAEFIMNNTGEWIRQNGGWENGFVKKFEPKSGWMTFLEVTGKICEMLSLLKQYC

Bcl-2-like protein 10 = target: T3, Bcl-2-like protein 10 (Homo sapiens, UniProt Q9HD36); assay: Inhibition of BH3 peptide binding to human recombinant BCL-b by fluorescence polarization assay
T3 sequence (Q9HD36 whole entry): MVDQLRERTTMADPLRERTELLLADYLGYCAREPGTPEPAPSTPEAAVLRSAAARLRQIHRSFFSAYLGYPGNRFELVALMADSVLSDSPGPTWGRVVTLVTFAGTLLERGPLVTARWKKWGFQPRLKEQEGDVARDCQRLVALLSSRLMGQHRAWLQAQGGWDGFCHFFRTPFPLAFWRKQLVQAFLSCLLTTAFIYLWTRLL

SK-MEL-5 [16] = assay: Inhibition of MCL1-BAK interaction in mitochondria of human SKMel5 cells at 10 nM; type: functional, cell-based
KB [17] = assay: Release of cytochrome c in mitochondria of human KB cells at 2 uM; type: functional, cell-based
How it was run: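 Mitochondria isolated from KB cells were incubated 30 min at 37°C with DMSO or compound, then reisolated. Mitochondrial pellet and post-mitochondrial supernatant were analysed by SDS/PAGE and cytochrome c immunoblot, with actin and a control protein as loading controls.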

SK-MEL-5 [18] = assay: Reduction in MCL1-BAK interaction in mitochondria of human SKMel5 cells at 1 uM after 5 hrs by immunoprecipitation; type: functional, cell-based
SK-MEL-5 [19] = assay: Disruption of BCL2-BIM interaction in mitochondria of human SKMel5 cells 5 hrs by immunoprecipitation; type: functional, cell-based
Saccharomyces cerevisiae [20] = assay: Antagonism of BAX/BAK dependent BCL pathway-mediated inhibition of Saccharomyces cerevisiae W301; type: functional, organism-based
How it was run: (§2)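 W301 yeast transformed with the indicated vectors; cultures in synthetic complete medium with 2% raffinose and 2% galactose, seeded at 0.01 OD units, compound or vehicle added (0.67% DMSO final). Cell density read after 48 h shaking at 30°C.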

Saccharomyces cerevisiae [21] = assay: Antagonism of BCL pathway-mediated inhibition of Saccharomyces cerevisiae W301 in absence of BAX/BAK; type: functional, organism-based; how it was run: as §2
Mus musculus [22] = assay: Toxicity in BALB/c mouse bearing mouse 4T1 cells xenografts assessed as weight change at 2 mg/kg, ip administered once in 3 days for 5 times after 14 days; type: organism-based; parameters: dose 2 mg/kg, route intraperitoneal; details: in vivo, 336 h; how it was run: as §1
C-33-A = assay: Antitumor activity in CB17 SCID mouse bearing human C33A cells xenografts at 2 mg/kg, ip administered once in 3 days for 5 times after 14 days; type: functional; details: route intraperitoneal
How it was run: (§3)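 Female mice, 6–8 weeks (BALB/c for 4T1; CB17 SCID for C33A, PC3, SW480), given s.c. flank cells in PBS. Dosing i.p. once every 3 days ×5, starting day 7 (SW480), 14 (C33A) or 8 (PC3, 4T1). Tumor size measured thrice weekly, volume = length × width²/2, 8 animals/cohort; T/C (mean tumor size change treated ÷ control) at 14 days after first dose.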

PC-3 = assay: Antitumor activity in CB17 SCID mouse bearing human PC3 cells xenografts at 2 mg/kg, ip administered once in 3 days for 5 times after 14 days; type: functional; details: route intraperitoneal; how it was run: as §3
SW480 = assay: Antitumor activity in CB17 SCID mouse bearing human SW480 cells xenografts at 2 mg/kg, ip administered once in 3 days for 5 times after 14 days; type: functional; details: route intraperitoneal; how it was run: as §3
4T1 = assay: Antitumor activity in BALB/c mouse bearing mouse 4T1 cells xenografts at 2 mg/kg, ip administered once in 3 days for 5 times after 14 days; type: functional; details: route intraperitoneal; how it was run: as §3
E1A/p53DN [23] = assay: Increase in inhibition of MCL1 -/- in mouse Bim transformed E1A/p53DN cells; type: functional, cell-based
KB [24] = assay: Reversal of MCL1 mediated resistance to ABT-737 in BCL2 overexpressing human KB cells assessed as cell death; type: functional, cell-based
B16-F1 = assay: Reversal of MCL1 mediated resistance to bortezomib in mouse B16-F1 cells assessed as cell death; type: functional, cell-based
[25] = target: Apoptosis regulator Bcl-2 (Homo sapiens, UniProt P10415); assay: Binding affinity to BCL2
Saccharomyces cerevisiae [26] = assay: Growth inhibition of Saccharomyces cerevisiae W301; type: functional, organism-based
How it was run: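 W301 yeast transformed with BCL-family/BAX/BAK or control vectors, then grown in synthetic complete medium with 2% raffinose and 2% galactose. Seeded at 0.01 OD units and shaken 48 h at 30°C. Compound or vehicle was added to growth medium with final DMSO 0.67%. Cell density was the read-out, and IC50 values were recorded.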

[27] = Cytotoxicity against mouse B16-F1 cells transfected with MCL1 siRNA assessed as assessed as annexin 5 uptake at 100 nM after 24 hrs by flow cytometry; type: functional
[28] = Cytotoxicity against mouse B16-F1 cells transfected with luciferase siRNA assessed as assessed as annexin 5 uptake at 100 nM after 24 hrs by flow cytometry; type: functional

Apoptosis regulator Bcl-2, sequence (P10415 whole entry): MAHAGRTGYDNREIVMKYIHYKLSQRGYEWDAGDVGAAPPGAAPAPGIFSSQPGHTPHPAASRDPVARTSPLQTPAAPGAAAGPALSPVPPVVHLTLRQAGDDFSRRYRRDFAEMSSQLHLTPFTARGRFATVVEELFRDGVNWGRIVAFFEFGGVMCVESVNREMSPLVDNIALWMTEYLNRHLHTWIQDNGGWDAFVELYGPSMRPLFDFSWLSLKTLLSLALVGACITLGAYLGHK
Induced myeloid leukemia cell differentiation protein Mcl-1, sequence (Q07820 whole entry): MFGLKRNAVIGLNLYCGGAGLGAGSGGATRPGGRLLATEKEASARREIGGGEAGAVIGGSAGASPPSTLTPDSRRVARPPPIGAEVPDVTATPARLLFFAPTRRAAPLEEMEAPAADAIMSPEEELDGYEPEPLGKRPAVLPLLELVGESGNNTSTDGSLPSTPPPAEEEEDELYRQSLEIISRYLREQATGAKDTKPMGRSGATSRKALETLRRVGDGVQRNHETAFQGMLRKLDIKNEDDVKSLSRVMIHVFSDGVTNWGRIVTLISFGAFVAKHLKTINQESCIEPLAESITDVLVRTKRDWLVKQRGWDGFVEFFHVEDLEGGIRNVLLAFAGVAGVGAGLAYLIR

Q: With `COC1=CC(c2cc3ccccc3[nH]2)=N/C1=C\c1[nH]c(C)cc1C` [OBATOCLAX] as the molecule, how does the Activity (Epithelial cell) read?
A: Active

Q: What about the Activity (Eu-Myc [1]) of the same molecule?
A: Active

Q: And the Activity (Eu-Myc [2])?
A: Active

Q: And the Activity (Eu-Myc [3])?
A: Active

Q: What about the Activity (Eu-Myc [4]) of the same molecule?
A: Active

Q: And the Activity (Eu-Myc [5])?
A: Active

Q: What about the Activity (Eu-Myc [6]) of the same molecule?
A: Active

Q: What about the Activity (Mus musculus [7]) of the same molecule?
A: Non-toxic

Q: What about the Activity (Mus musculus [8]) of the same molecule?
A: Non-toxic

Q: And the Activity (Mus musculus [9])?
A: Non-toxic

Q: And the Activity (Mus musculus [10])?
A: Non-toxic

Q: And the Activity (Mus musculus [11])?
A: 7%

Q: And the Activity (Mus musculus [12])?
A: 10%

Q: And the Activity (Mus musculus [13])?
A: 3%

Q: And the Activity (E1A/p53DN [14])?
A: Active

Q: And the Ki [15]?
A: 1 µM

Q: And the Ki (Bcl-2-like protein 2)?
A: 1 µM

Q: What about the Ki (Bcl-2-related protein A1) of the same molecule?
A: 1 µM

Q: What about the Ki (Bcl-2-like protein 10) of the same molecule?
A: 1 µM

Q: What about the Activity (SK-MEL-5 [16]) of the same molecule?
A: Active

Q: And the Activity (KB [17])?
A: inactive

Q: And the Activity (SK-MEL-5 [18])?
A: Active

Q: And the Activity (SK-MEL-5 [19])?
A: Active

Q: And the Activity (Saccharomyces cerevisiae [20])?
A: Active

Q: And the Activity (Saccharomyces cerevisiae [21])?
A: inactive

Q: And the Activity (Mus musculus [22])?
A: 1%

Q: And the Activity (C-33-A)?
A: 11%

Q: And the Activity (PC-3)?
A: 28%

Q: And the Activity (SW480)?
A: 35%

Q: What about the Activity (4T1) of the same molecule?
A: 42%

Q: And the Activity (E1A/p53DN [23])?
A: Active

Q: And the Activity (KB [24])?
A: Active

Q: What about the Activity (B16-F1) of the same molecule?
A: Active

Q: For `Oc1cc(O)c2c(c1)O[C@H](c1ccc(O)c(O)c1)[C@H](O)C2` [(-)-EPICATECHIN], which Ki [25] is on record?
A: > 100 µM

Q: For `COc1cccc2c1C(=O)c1c(O)c3c(c(O)c1C2=O)C[C@@](O)(C(=O)CO)C[C@@H]3O[C@H]1C[C@H](N)[C@H](O)[C@H](C)O1` [DOXORUBICIN], which IC50 (Saccharomyces cerevisiae [26]) is on record?
A: 10 µM

Q: Which Ki [25] does the source give for `O=C(O[C@@H]1Cc2c(O)cc(O)cc2O[C@@H]1c1cc(O)c(O)c(O)c1)c1cc(O)c(O)c(O)c1` [EPIGALOCATECHIN GALLATE] here?
A: 0.234 µM

Q: Which Ki [25] does the source give for `O=c1c(O)cc([C@H]2Oc3cc(O)cc(O)c3C[C@H]2O)cc2c([C@H]3Oc4cc(O)cc(O)c4C[C@H]3O)cc(O)c(O)c12` [THEAFLAVIN] here?
A: 0.692 µM

Q: With `O=C(O[C@H]1Cc2c(O)cc(O)cc2OC1c1cc(O)c(=O)c2c(O)c(O)cc([C@H]3Oc4cc(O)cc(O)c4C[C@H]3O)c2c1)c1cc(O)c(O)c(O)c1` (stereo not given in full) as the molecule, how does the Ki [25] read?
A: 1.23 µM

Q: What does the source list for `CC(C)C[C@H](NC(=O)[C@H](Cc1ccccc1)NC(=O)c1cnccn1)B(O)O` [BORTEZOMIB]?
A: Activity [27]: 42%; Activity [28]: 14%
